Hits are enriched below; roughly 3.3% of the tested compounds scored in any of these assays.
HEK293 NFkB inh = inhibitors of the PMA/ionomycin-induced NF-kB reporter in HEK293 cells; HEK-293 NF-kB luciferase reporter, luminescence; inhibition, % at 3 µM; 62,000 compounds, 0.21% hits;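 active = inhibition above the mean of all tested compounds plus 3 SD, cut at about 40% in these data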;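 note: 0% = stimulated DMSO wells and 100% = 10 µM reference inhibitor 5653914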
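Signal: luciferase luminescence; Material: HEK-293 cells with stable firefly luciferase reporter driven by four HIV NF-kB elements; Probe or stimulus: PMA with ionomycin; Replication: tested once; Times: 1 h compound pretreatment, then 16 h stimulation at 37 °C, 5% CO2; Benchmarks: DMSO and 10 µM reference inhibitor; Evaluation: per-plate % inhibition versus controls.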
5HT1E antag = blocks the human 5-HT1E serotonin receptor; 65,000 compounds, 0.99% hits; CHO 5-HT1E Ga15 NFAT-bla reporter, FRET, antagonist; inhibition, % at 6 µM; P28566;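 active = inhibition above a set limit, the mean inhibition across every tested compound plus 3 SD, cut at about 29% in these data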;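 note: signal is the 460 over 535 nm emission ratio of beta-lactamase substrate; 0% = agonist plus DMSO wells and 100% = wells without agonist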
Target sequence (P28566 whole entry, looked up): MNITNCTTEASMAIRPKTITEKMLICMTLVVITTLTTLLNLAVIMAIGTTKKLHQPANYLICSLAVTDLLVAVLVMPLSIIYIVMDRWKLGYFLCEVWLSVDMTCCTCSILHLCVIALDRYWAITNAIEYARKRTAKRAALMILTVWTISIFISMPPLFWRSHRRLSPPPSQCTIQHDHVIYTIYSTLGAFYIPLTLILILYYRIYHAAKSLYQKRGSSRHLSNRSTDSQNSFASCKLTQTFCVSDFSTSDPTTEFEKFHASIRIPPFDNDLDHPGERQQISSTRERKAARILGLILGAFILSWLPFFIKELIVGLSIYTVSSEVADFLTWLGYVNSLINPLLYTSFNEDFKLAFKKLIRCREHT
HTR1E agonist = activates the human 5-HT1E serotonin receptor. P28566. CHO 5-HT1E Ga15 NFAT-bla reporter, FRET; 0% DMSO wells, 100% control agonist wells. AID 574. 65,000 compounds, 0.69% hits. activation, % at 6 µM;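 active = activation above a set limit, the screen-wide mean activation plus 3 SD, cut at about 8.5% in these data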;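 note: 100% = positive control agonist at 1 µM giving full maximal response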
5-HT1A blocker = blocks the human serotonin 5-HT1a receptor; AID 612; inhibition, % at 10 µM; 62,000 compounds, 0.68% hits; CHO 5-HT1a Ga15 NFAT-bla reporter, antagonist mode;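 active = inhibition above the mean of all tested compounds plus 3 SD, cut at about 43% in these data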;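 note: receptor stimulated by 5-CT agonist at 100 nM near EC80; beta-lactamase reporter measured by ratiometric fluorescence of a cleavable substrate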
HTR1A agonist = 5-HT1a (human) receptor agonism; P08908; CHO 5-HT1a Ga15 NFAT-bla reporter, FRET ratio; 0% basal, 100% maximal reference agonist; activation, % at 10 µM; 65,000 compounds, 0.56% hits; AID 567;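 active = activation above the screen-wide mean activation plus 3 SD, cut at about 19% in these data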;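 note: 0% = DMSO wells and 100% = 5-CT at EC100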
Jurkat viability = cytotoxicity toward Jurkat cells. Jurkat E6.1 viability, ATP luminescence, 48 h. inhibition, % at 4 µM. 56,000 compounds, 1.2% hits;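 active = inhibition above the mean inhibition of all tested compounds plus 3 SD, cut at about 28% in these data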
* = called active by the depositor; · = not tested or not shown.

SMILES | HEK293 NFkB inh | 5HT1E antag | HTR1E agonist | 5-HT1A blocker | HTR1A agonist | Jurkat viability
O=C(CN1CCN(c2ncccn2)CC1)N1CCN(C(c2ccccc2)c2ccccc2)CC1 | 7 | -1 | 1 | 17 | 0 | ·
Cc1ccccc1-n1c(SCc2ccccn2)nc2n[nH]c(C)c2c1=N | 18 | 57* | 1 | -93 | 5 | 13
Cc1ccc(CN2C(=O)CCC2C(=O)NCCN2CCN(c3cccc(Cl)c3)CC2)cc1 (stereo not drawn) | 10 | -14 | 4 | 4 | 5 | 2
COc1ccc(CCNc2ncnc3c2oc2ccccc23)cc1OC | 37 | 12 | 0 | 5 | 0 | 84*
COc1ccc(OC)c(NS(=O)(=O)c2ccc(SC)cc2)c1 | 12 | 17 | 0 | 8 | -1 | 78*
OCCOCCn1c(-c2ccccc2)nc(=S)c2c1CCCC2 | 3 | 8 | 1 | -6 | -2 | -2
Cc1ccc(C(=O)OCc2cn3ccccc3n2)cc1 | -2 | -5 | 0 | 4 | 101* | 1
CC(C)(CC(=O)N1CCN(c2ccc(Cl)cc2)CC1)CC1=NS(=O)(=O)c2ccccc2N1 | 17 | 4 | 1 | -4 | 2 | 16
CC(=O)c1c(C)[nH]c(C(=O)OCc2nnc(-c3ccccc3)o2)c1C | 8 | 35* | 1 | 0 | -1 | 9
O=C(NC1CCCC1)C(c1cccs1)N(CC1CCCO1)C(=O)Cc1cccs1 (stereo not drawn) | 6 | 3 | 0 | 44* | 0 | 9
Cn1c(NC(=O)c2cccc(Cn3cc(Cl)cn3)c2)nc2ccccc21 | -20 | -10 | 2 | 16 | 1 | 2
COc1cc2c(cc1OC)-c1cc(OCc3cccnc3)nc(=O)n1CC2 | 21 | 24 | 0 | 0 | 1 | -3
CC(O)c1cc2c(cc1NC(=O)c1cnn3c1NC(c1ccco1)CC3C(F)(F)F)OCO2 (stereo not drawn) | 12 | 3 | 0 | -2 | -2 | 4
O=C(Nc1ccncc1)C1CCCN(S(=O)(=O)c2cccc3cccnc23)C1 (stereo not drawn) | 27 | 19 | 0 | 15 | -4 | 89*
O=C(Nc1nc2ccc(S(=O)(=O)N3CCCC3)cc2s1)C1CCCCC1 | 10 | 18 | 2 | 8 | 0 | 93*
O=C(CN1CCC(c2nc3ccccc3s2)CC1)NCc1cccs1 | 10 | -4 | -1 | -12 | 0 | 28*
O=C(NCc1ccccc1)N[C@@H](Cc1ccccc1)C(=O)O | 8 | 13 | -2 | -4 | -1 | -1
CCOc1ccccc1Nc1nc(N)nc(CN(C)C2CCCCC2)n1 | 7 | -2 | -1 | 4 | -1 | -5
COc1ccc(-c2nc(C#N)c(NCc3ccccc3Cl)o2)cc1OC | 17 | 22 | 0 | 16 | 4 | -2
COc1cccc(OCc2nc3ncc(Br)cc3[nH]2)c1 | 25 | 24 | 0 | 18 | 0 | 65*
Cc1nc(NC2=NCN(CCCN3CCOCC3)CN2)nc2c(C)cccc12 | 5 | -14 | 15* | -11 | -1 | -3
CCCOc1ccc(C(=O)c2nc3c(n2O)CCCC3)cc1 | 17 | 3 | 0 | -6 | -2 | 0
COc1ccc(CN(Cc2cccnc2)S(=O)(=O)c2ccc(-n3cnnn3)c(C)c2)cc1OC | 19 | 8 | 0 | 6 | -1 | 9
COc1ccc2c(c1)c1nnc(SC)nc1n2C | 1 | 13 | 17* | 4 | 2 | -3
CCN1CCN(S(=O)(=O)c2cc(OCC(=O)NC3CCCCC3)c(C)cc2Cl)CC1 | 24 | 4 | -1 | 6 | -2 | 53*
SMILES | HEK293 NFkB inh | 5HT1E antag | HTR1E agonist | 5-HT1A blocker | HTR1A agonist | Jurkat viability
CN1CCN(C2=C(Cl)C(=O)N(C3CCCCC3)C2=O)CC1 | 8 | 28 | 39* | 12 | 4 | 3
COc1ccc2cc(C(=O)NCc3ccco3)c(=Nc3ccc(C(=O)O)cc3)oc2c1 | 48* | 11 | -1 | 7 | -1 | 4
CC1CCCC(NC(=O)c2ccc3c(=O)n(CC4CCCO4)c(=O)[nH]c3c2)C1C (stereo not drawn) | 14 | -8 | 0 | -9 | 54* | 8
COc1cc(OC)cc(-c2cc3nc(C)c(CCC(=O)NC(C)CCc4ccco4)c(C)n3n2)c1 (stereo not drawn) | 14 | 9 | 0 | 18 | -2 | 7
N#Cc1nc(COc2ccc(Cl)cc2Cl)oc1N1CCOCC1 | 10 | 2 | 0 | 4 | 0 | -4
O=C(c1cc2ccccc2o1)N1CCN=C1SCc1cccnc1 | 19 | -4 | 0 | 1 | 2 | 0
O=C(O)c1cc(S(=O)(=O)NCc2ccco2)c(Cl)cc1Cl | 0 | 2 | 0 | 27 | -3 | -1
O=C(c1ccc(Cl)cc1)N1CCCCC(Sc2nnc(-c3ccc4c(c3)OCO4)o2)C1=O (stereo not drawn) | 76* | 2 | -1 | -12 | 1 | 2
CCOC(=O)N1CCC(NC(=O)c2ccc(CS(=O)(=O)c3ccccc3C)o2)CC1 | 17 | -6 | 2 | 5 | 39* | 2
CCC(C)n1c(SCC(=O)NC(=O)Nc2ccc3c(c2)OCCO3)nc2ccccc2c1=O (stereo not drawn) | 6 | -2 | 1 | 14 | 17 | 6
CCOc1cc2[nH]c(=O)n(CCCCC(=O)NC3CCCCC3)c(=O)c2cc1OCC | -6 | 1 | 0 | -10 | -3 | 1
Cc1nn(-c2ccccn2)c2c1C(c1ccsc1)C1=C(CCCC1=O)N2 (stereo not drawn) | 10 | 35* | 0 | -6 | 2 | 4
Cc1[nH]nc2c1C(C1CC=CCC1)C(C#N)=C(N)O2 (stereo not drawn) | 7 | 5 | 0 | 13 | -5 | 8
O=C(CSc1nccn1-c1ccc(F)cc1)Nc1ccc2c(c1)OCO2 | -13 | 1 | 14* | 12 | -1 | 10
Cc1nc2ccccc2c2oc(C(=O)NCc3ccc4c(c3)OCO4)cc12 | 2 | 16 | -1 | -3 | -2 | 13
CCCCOC(=O)Nc1cccc(C(C)=O)c1 | 4 | 11 | -1 | 7 | -2 | -5
OC(CNCCc1ccc(Cl)cc1)COCc1ccco1 (stereo not drawn) | 10 | 4 | 9.5* | 4 | 0 | 4
COc1cc2c(cc1OC)C(COc1ccc(F)cc1)N(C(=O)c1ccco1)CC2 (stereo not drawn) | 18 | 18 | 0 | 30 | 1 | ·
Cc1ccc2c(CC(=O)NCc3ccco3)coc2c1C | 14 | 1 | 0 | 9 | -1 | 69*
COc1cc2c(cc1OC)-c1cc(N3CCCc4ccccc43)nc(=O)n1CC2 | 24 | 64* | 2 | 13 | 2 | -3

Screens: PubChem, The Scripps Research Institute Molecular Screening Center
